Source: ChEMBL document CHEMBL4819003, “Optimization of novel oxidative DIMs as Nur77 modulators of the Nur77-Bcl-2 apoptotic pathway” (Eur J Med Chem, 2021)
The source made the active and inactive calls. No cut-off for these calls is given here.

Experiments:
MCF-10A = experiment: Cytotoxicity against human MCF-10A cells assessed as inhibition of cell growth measured after 24 hrs by MTT assay; assay type: cell-based
How it was run: (§1)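 MTT viability assay, 24 h exposure to a concentration series, 10^4 cells/well. Cancer lines were in DMEM (BT549, MDA-MB-231) or RPMI-1640 (HCT116, SW620) with 10% FBS. MCF10A and NCM460 were in DMEM with 20% FBS and 10 ng/ml EGF. MTT at 5 mg/mL for 4 h at 37 °C, formazan dissolved in DMSO, A490. IC50 from curve fit; mean ± SD, at least 6 experiments.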

HCT-116 [1] = experiment: Cytotoxicity against human HCT-116 cells assessed as inhibition of cell growth measured after 24 hrs by MTT assay; assay type: functional, cell-based; how it was run: as §1
NCM460 = experiment: Cytotoxicity against human NCM460 cells assessed as inhibition of cell growth measured after 24 hrs by MTT assay; assay type: cell-based; how it was run: as §1
MDA-MB-231 [2] = experiment: Induction of apoptosis in human MDA-MB-231 cells assessed as PARP cleavage at 0.5 uM measured after 6 hrs by western blot assay; assay type: functional, cell-based
How it was run: (§2)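 Cells exposed to 0.5 µM for 6 h. Lysates resolved by SDS-PAGE and blotted to PVDF, blocked in 5% milk/TBST, probed with primary antibodies at 1:1000, ECL detection. Apoptosis scored as the densitometric ratio of cleaved PARP band to intact PARP band; mean ± SD, n = 3.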

HCT-116 [3] = experiment: Induction of apoptosis in human HCT-116 cells assessed as PARP cleavage at 0.5 uM measured after 6 hrs by western blot assay; assay type: functional, cell-based; how it was run: as §2
MDA-MB-231 [4] = experiment: Induction of apoptosis in human MDA-MB-231 cells assessed as PARP cleavage at 0.5 uM measured after 6 hrs by western blot assay relative to Di(1H-indol-3-yl)(4-(trifluoromethyl)phenyl)methylium methanesulfonate; assay type: functional
How it was run: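 MDA-MB-231 in DMEM with 10% FBS, 0.5 µM for 6 h, then PARP western blot with 1:1000 primary antibodies and ECL. Cleaved PARP/PARP band intensity ratio expressed relative to the reference methylium methanesulfonate, whose ratio was set to 1. Mean ± SD, n = 3.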

[5] = target: T1, Nuclear receptor subfamily 4immunitygroup A member 1 (Homo sapiens, UniProt P22736); experiment: Modulation of Myc-Nur77 (unknown origin) transfected in human HEK293T cells assessed as induction of Myc-Nur77 mitochondrial targeting by measuring increase in Myc-Nur77 accumulation in mitochondria at 0.5 uM measured after 2 hrs by western blot analysis; conditions: filed as modulator
How it was run: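 HEK293T cells transfected with Myc-Nur77 were exposed to 0.5 μM compound for 2 h. Cells were homogenised in sucrose Buffer D; 500 g then 5000 g spins gave a mitochondrial pellet. Whole-cell and mitochondrial fractions were western blotted for Myc-Nur77, with PARP and Tom20 as fraction-purity markers.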

BT-549 [6] = experiment: Induction of apoptosis in human BT-549 cells assessed as PARP cleavage at 0.5 uM measured after 6 hrs by western blot assay; assay type: functional, cell-based; how it was run: as §2
SW-620 [7] = experiment: Induction of apoptosis in human SW-620 cells assessed as PARP cleavage at 0.5 uM measured after 6 hrs by western blot assay; assay type: functional, cell-based; how it was run: as §2
MEF [8] = experiment: Induction of apoptosis in wild type mouse MEF cells assessed as PARP cleavage at 0.5 uM measured after 6 hrs by western blot assay; assay type: functional, cell-based
How it was run: (§3)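 Wild-type, Nur77−/− or Bcl-2−/− mouse embryonic fibroblasts grown in DMEM with 10% FBS and treated with 0.5 µM for 6 h. PARP cleavage detected by western blot, primary antibodies at 1:1000, ECL.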

[9] = target: T1, Nuclear receptor subfamily 4immunitygroup A member 1; experiment: Modulation of Myc-Nur77-LBD (unknown origin) transfected in human HEK293T cells assessed as induction of Myc-Nur77 mitochondrial targeting by measuring increase in Myc-Nur77 accumulation in mitochondria at 0.5 uM measured after 2 hrs by Mito-tracker dye based confocal microscopy method; conditions: filed as modulator
How it was run: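 HEK293T cells transfected with Myc-Nur77-LBD were given 0.5 μM compound for 2 h, stained with Mito-Tracker and immunostained. Nur77 mitochondrial localisation was visualised by confocal microscopy.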

MEF [10] = experiment: Induction of apoptosis in mouse MEF cells deficient in Bcl2 assessed as PARP cleavage at 0.5 uM measured after 6 hrs by Western blot assay; assay type: functional, cell-based; how it was run: as §3
Mus musculus = experiment: Antitumour activity against FVB/N mammary tumor MMTV-PyMT mouse model assessed as inhibition of tumour growth at 3 mg/kg, po administered daily for 14 days; assay type: functional, organism-based; conditions: time 14.0 day
How it was run: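 Female MMTV-PyMT transgenic mice (FVB/N background), 12 weeks old, randomized n = 6 per group; daily oral gavage 3 mg/kg for 14 days. Dosing solution: DMSO stock diluted in normal saline with 5.0% (V/V) Tween-80 to 3 mg/mL. Tumours weighed at end; mean ± SD, Student's t-test versus untreated controls.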

MDA-MB-231 [11] = experiment: Cytotoxicity against human MDA-MB-231 cells assessed as inhibition of cell growth measured after 24 hrs by MTT assay; assay type: functional, cell-based; conditions: MDA-MB-231, 24 h; how it was run: as §1
BT-549 [12] = experiment: Cytotoxicity against human BT-549 cells assessed as inhibition of cell growth measured after 24 hrs by MTT assay; assay type: functional, cell-based; conditions: BT-549, 24 h; how it was run: as §1
SW-620 [13] = experiment: Cytotoxicity against human SW-620 cells assessed as inhibition of cell growth measured after 24 hrs by MTT assay; assay type: functional, cell-based; conditions: SW-620, 24 h; how it was run: as §1
[14] = target: T1, Nuclear receptor subfamily 4immunitygroup A member 1; experiment: Binding affinity to recombinant human N-terminal His-tagged Nur77-LBD (367 to 598 residues) expressed in Escherichia coli BL21 DE3 by flourescence quenching assay
How it was run: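 Human Nur77-LBD (367–598), N-terminal His tag, pET15b in E. coli BL21 DE3, Ni resin purified. Nur77-LBD at 1 µM in PBS in a quartz cell, titrated with compound over 0.01–1 µM at 25 °C. Excitation 280 nm, emission scanned 300–500 nm; peak intensity at 330 nm versus compound concentration fitted to a reported formula for Kd.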

[15] = target: T1, Nuclear receptor subfamily 4immunitygroup A member 1; experiment: Binding affinity to recombinant human N-terminal His-tagged Nur77-LBD (367 to 598 residues) expressed in Escherichia coli BL21 DE3 by surface plasmon resonance assay
How it was run: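 His-tagged human Nur77-LBD (367–598) from E. coli BL21 DE3, diluted to 0.05 mg/mL in 10 mM NaAc pH 5.0 and amine-coupled to a CM5 chip (~9000 RU). Compounds at 0.01–5 µM in PBS with 0.4% DMSO, 25 °C, 30 µL/min; 150 s association, 420 s dissociation, regeneration with 10 mM glycine-HCl pH 2.5. Reference- and blank-subtracted; Kd from global 1:1 kinetic fit.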

MEF [16] = experiment: Induction of apoptosis in mouse MEF cells lacking Nur77 assessed as PARP cleavage at 0.5 uM measured after 6 hrs by western blot assay; assay type: functional, cell-based; how it was run: as §3

T1 sequence (P22736 whole entry): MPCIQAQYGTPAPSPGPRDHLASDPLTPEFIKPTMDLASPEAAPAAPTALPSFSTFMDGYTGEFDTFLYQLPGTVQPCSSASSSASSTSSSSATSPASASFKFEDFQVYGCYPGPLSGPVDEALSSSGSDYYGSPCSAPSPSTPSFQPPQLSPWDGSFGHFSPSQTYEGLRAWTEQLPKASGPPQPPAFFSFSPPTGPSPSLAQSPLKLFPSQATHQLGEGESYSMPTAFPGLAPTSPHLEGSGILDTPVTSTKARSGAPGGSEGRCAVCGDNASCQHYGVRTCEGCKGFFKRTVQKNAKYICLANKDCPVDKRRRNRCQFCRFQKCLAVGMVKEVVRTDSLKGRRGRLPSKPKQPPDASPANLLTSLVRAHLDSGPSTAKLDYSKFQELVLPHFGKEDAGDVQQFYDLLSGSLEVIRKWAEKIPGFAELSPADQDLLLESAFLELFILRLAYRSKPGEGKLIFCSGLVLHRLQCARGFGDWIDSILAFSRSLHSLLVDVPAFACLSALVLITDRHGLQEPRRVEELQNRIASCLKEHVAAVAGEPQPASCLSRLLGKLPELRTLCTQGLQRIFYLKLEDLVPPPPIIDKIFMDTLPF

| Compound | Activity (MDA-MB-231 [2]) | Activity (HCT-116 [3]) | Activity (MEF [8]) | Activity (MEF [10]) | IC50 (MDA-MB-231 [11]) [nM] | IC50 (BT-549 [12]) [nM] | IC50 (MCF-10A; Homo sapiens, MCF-10A, 24 h) [nM] | IC50 (HCT-116 [1]; Homo sapiens, HCT-116, 24 h) [nM] | IC50 (SW-620 [13]) [nM] | IC50 (NCM460; Homo sapiens, NCM460, 24 h) [nM] | Activity (MEF [16]) | also measured |
| --- | --- | --- | --- | --- | --- | --- | --- | --- | --- | --- | --- | --- |
| FC(F)(F)c1ccc([C+](c2c[nH]c3ccccc23)c2c[nH]c3ccccc23)cc1 [listing 1 of 2 here] | – | – | – | – | – | – | – | – | – | – | – | IC50 (MCF-10A; mcf-10a): 3580 nM; IC50 (HCT-116 [1]; hct-116): 260 nM; IC50 (NCM460; ncm460): 5130 nM |
| CS(=O)(=O)[O-].c1ccc([C+](c2c[nH]c3ccccc23)c2c[nH]c3ccccc23)cc1 | Active | inactive | – | – | – | – | – | – | – | – | – | fold change (FC) (MDA-MB-231 [4]): 0.01 |
| FC(F)(F)c1ccc([C+](c2c[nH]c3ccccc23)c2c[nH]c3ccccc23)cc1 [listing 2 of 2 here] | Active | Active | Active | inactive | – | – | – | – | – | – | – | Activity [5]: Active; Activity (BT-549 [6]): Active; Activity (SW-620 [7]): Active; Activity [9]: Active; Activity (Mus musculus): Active |
| CCn1cc([C+](c2ccc(C(F)(F)F)cc2)c2c[nH]c3ccccc23)c2ccccc21 | Active | Active | Active | inactive | 80 | 50 | 1500 | 100 | 100 | 3080 | inactive | Kd [14]: 66 nM; Kd [15]: 36 nM |
| FC(F)(F)c1cccc([C+](c2c[nH]c3ccccc23)c2c[nH]c3ccccc23)c1.[Cl-] | Active | Active | – | – | 290 | 70 | 5030 | 310 | 130 | 10000 | – | fold change (FC) (MDA-MB-231 [4]): 1.76 |
| CCCn1cc([C+](c2ccc(C(F)(F)F)cc2)c2c[nH]c3ccccc23)c2ccccc21 | Active | Active | Active | inactive | 170 | 100 | 1310 | 350 | 160 | 5090 | inactive | – |
| FC(F)(F)c1ccc([C+](c2c[nH]c3ccccc23)c2c[nH]c3ccccc23)cn1 | Active | Active | Active | inactive | 230 | 50 | 2980 | 350 | 140 | 8100 | inactive | – |
| CC(C)(C)c1ccc([C+](c2c[nH]c3ccccc23)c2c[nH]c3ccccc23)cc1 | inactive | inactive | – | – | – | – | – | – | – | – | – | – |
